In paper PMC2782628 (Journal of medicinal chemistry, 2009):
Each block holds one compound with its values, some of them ahead of it.

Columns and labels:
iNOS = iNOS (Mus musculus, UniProt P29477); test: Blocking study of [18F]9 uptake in LPS-treated mice; type: in vivo, C57BL/6N mice
recombinant human iNOS = recombinant human iNOS (Homo sapiens, UniProt P35228); test: NOS enzyme assay; type: biochemical; conditions: for activity in the iNOS assay: structure-activity discussion
Summary of the method: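 Recombinant iNOS in 50 mM Tris pH 7.4 with 1.0 mM NADPH, 3.8 µM each of FMN, FAD and tetrahydro-L-biopterin, 2.0 mM DTT and 2.0 µM L-arginine. Test compound was diluted in methanol or water. [3H]arginine (0.1 µCi) started the reaction, run 30 min at room temperature. Stopped with yttrium-silicate arginine-binding SPA beads in NaOH; beads settled 2 h, then counted. IC50 from inhibition curves, mean ± S.D., N≥3.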

recombinant human eNOS = recombinant human eNOS (Homo sapiens, UniProt P29474); test: NOS enzyme assay; type: biochemical; conditions: iNOS vs eNOS
Summary of the method: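 The eNOS buffer also had 20 µg/mL calmodulin and 1 mM CaCl2. [3H]arginine started the reaction, 30 min at room temperature. SPA arginine-binding beads stopped it; counted after 2 h. Mean ± S.D., N≥3.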

[1] = In vivo biodistribution time-course study in control vs. LPS-treated mice; set-up: species or system C57BL/6 mice; conditions: for Biodistribution Blood / Biodistribution Bone / Biodistribution Brain / Biodistribution Heart / Biodistribution Kidney / Biodistribution Liver / Biodistribution Lung / Biodistribution Muscle: mean ± SD, n = 4
Summary of the method: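 Mature male C57BL/6N mice (6-8 weeks), either given E. coli O127:B8 LPS in PBS (10 mg/kg i.v.) 6 h before tracer or left untreated. HPLC-purified [18F]-labelled test compound (~50 μCi in 10% ethanol/saline) injected i.v. via tail vein. Sacrificed at 5 min, 30 min, 1 h and 2 h. Blood, tissues and organs weighed and gamma-counted against diluted injectate standards, giving %ID/g (mean ± SD).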

Chain of recombinant human iNOS (P35228 whole entry): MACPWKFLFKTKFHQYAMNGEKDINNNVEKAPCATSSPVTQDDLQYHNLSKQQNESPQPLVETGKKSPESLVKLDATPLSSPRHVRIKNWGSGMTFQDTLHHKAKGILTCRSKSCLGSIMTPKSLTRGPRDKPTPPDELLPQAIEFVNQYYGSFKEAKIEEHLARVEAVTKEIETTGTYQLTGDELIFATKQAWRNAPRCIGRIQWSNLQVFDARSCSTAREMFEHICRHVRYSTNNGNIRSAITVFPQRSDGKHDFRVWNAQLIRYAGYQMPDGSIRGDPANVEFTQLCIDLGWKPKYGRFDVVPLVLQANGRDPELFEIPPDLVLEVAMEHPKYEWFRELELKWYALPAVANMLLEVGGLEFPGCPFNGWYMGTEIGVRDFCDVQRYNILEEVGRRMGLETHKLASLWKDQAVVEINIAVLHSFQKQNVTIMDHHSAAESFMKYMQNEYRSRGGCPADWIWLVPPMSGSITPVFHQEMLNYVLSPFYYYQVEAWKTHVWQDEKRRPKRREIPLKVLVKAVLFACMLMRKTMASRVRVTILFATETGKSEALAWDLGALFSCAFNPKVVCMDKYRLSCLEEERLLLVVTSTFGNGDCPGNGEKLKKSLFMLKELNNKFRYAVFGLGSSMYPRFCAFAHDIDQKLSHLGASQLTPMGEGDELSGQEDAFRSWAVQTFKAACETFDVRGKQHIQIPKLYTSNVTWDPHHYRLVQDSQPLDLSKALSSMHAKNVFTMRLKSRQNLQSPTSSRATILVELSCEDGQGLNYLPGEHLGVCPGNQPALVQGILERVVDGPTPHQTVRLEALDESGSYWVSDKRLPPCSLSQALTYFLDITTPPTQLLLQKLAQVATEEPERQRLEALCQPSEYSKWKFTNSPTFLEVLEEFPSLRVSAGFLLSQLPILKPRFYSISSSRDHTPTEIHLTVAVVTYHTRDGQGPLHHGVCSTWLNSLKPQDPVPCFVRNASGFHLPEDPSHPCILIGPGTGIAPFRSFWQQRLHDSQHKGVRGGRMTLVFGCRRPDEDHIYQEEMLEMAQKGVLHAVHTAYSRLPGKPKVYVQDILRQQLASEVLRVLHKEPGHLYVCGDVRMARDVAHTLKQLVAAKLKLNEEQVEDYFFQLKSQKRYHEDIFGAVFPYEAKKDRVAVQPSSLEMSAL

Structure (SMILES): Cc1ccnc(N)c1 [Compound 1, 2-amino-4-methylpyridine]
blocking of the increased [18F]9 uptake in the LPS-treated mice (iNOS; blocking agent 10 mg/kg, i.v., data not shown): failed to block

Structure (SMILES): Nc1ccccn1 [Compound 2-AP, 2-aminopyridine, reference compound]
IC50 (recombinant human iNOS): 0.108 µM

Structure (SMILES): Cc1cc(N)nc(CC(C)OCCF)c1 (centres unmarked) [Compound 15, 6-(2-(2-Fluoroethoxy)propyl)-4-methylpyridin-2-amine]
activity in the iNOS assay (recombinant human iNOS): inactive

Structure (SMILES): CSCCC(C)Cc1cc(C)cc(N)n1 (centres unmarked) [Compound 33, 4-Methyl-6-(2-methyl-4-(methylthio)butyl)pyridin-2-amine]
activity in the iNOS assay (recombinant human iNOS): inactive

Structure (SMILES): CC(=N)NCc1cccc(CN)c1 [Compound 1400W, N-(3-(aminomethyl)benzyl)acetamidine]
tracer ([18F]9) uptake in the lungs and blood of the LPS-treated mice blocked (iNOS; mouse, in vivo): 32%

Structure (SMILES): Cc1cc(N)nc(CC(C)[18F])c1 (centres unmarked) [[^18F]9, [^18F]6-(2-Fluoropropyl)-4-methylpyridin-2-amine]
Biodistribution Blood ([1]; 5 min, Control mice): 2.37±0.18 %ID/g
Biodistribution Blood ([1]; 5 min, LPS-treated mice): 3.69±0.38 %ID/g
Biodistribution Blood ([1]; 30 min, Control mice): 1.22±0.16 %ID/g
Biodistribution Blood ([1]; 30 min, LPS-treated mice): 2.09±0.35 %ID/g
Biodistribution Blood ([1]; 1 h, Control mice): 0.31±0.04 %ID/g
Biodistribution Blood ([1]; 1 h, LPS-treated mice): 0.86±0.09 %ID/g
Biodistribution Blood ([1]; 2 h, Control mice): 0.27±0.22 %ID/g
Biodistribution Blood ([1]; 2 h, LPS-treated mice): 0.23±0.05 %ID/g
Biodistribution Bone ([1]; 5 min, Control mice): 1.52±0.36 %ID/g
Biodistribution Bone ([1]; 5 min, LPS-treated mice): 1.59±0.15 %ID/g
Biodistribution Bone ([1]; 30 min, Control mice): 2.26±0.55 %ID/g
Biodistribution Bone ([1]; 30 min, LPS-treated mice): 3.70±1.20 %ID/g
Biodistribution Bone ([1]; 1 h, Control mice): 2.57±0.64 %ID/g
Biodistribution Bone ([1]; 1 h, LPS-treated mice): 4.30±0.90 %ID/g
Biodistribution Bone ([1]; 2 h, Control mice): 5.59±4.20 %ID/g
Biodistribution Bone ([1]; 2 h, LPS-treated mice): 3.77±1.41 %ID/g
Biodistribution Brain ([1]; 5 min, Control mice): 1.60±0.17 %ID/g
Biodistribution Brain ([1]; 5 min, LPS-treated mice): 1.81±0.09 %ID/g
Biodistribution Brain ([1]; 30 min, Control mice): 0.28±0.02 %ID/g
Biodistribution Brain ([1]; 30 min, LPS-treated mice): 0.52±0.15 %ID/g
Biodistribution Brain ([1]; 1 h, Control mice): 0.11±0.02 %ID/g
Biodistribution Brain ([1]; 1 h, LPS-treated mice): 0.19±0.03 %ID/g
Biodistribution Brain ([1]; 2 h, Control mice): 0.07±0.03 %ID/g
Biodistribution Brain ([1]; 2 h, LPS-treated mice): 0.07±0.03 %ID/g
Biodistribution Heart ([1]; 5 min, Control mice): 1.50±0.12 %ID/g
Biodistribution Heart ([1]; 5 min, LPS-treated mice): 2.03±0.06 %ID/g
Biodistribution Heart ([1]; 30 min, Control mice): 0.60±0.05 %ID/g
Biodistribution Heart ([1]; 30 min, LPS-treated mice): 1.02±0.16 %ID/g
Biodistribution Heart ([1]; 1 h, Control mice): 0.19±0.02 %ID/g
Biodistribution Heart ([1]; 1 h, LPS-treated mice): 0.41±0.10 %ID/g
Biodistribution Heart ([1]; 2 h, Control mice): 0.08±0.02 %ID/g
Biodistribution Heart ([1]; 2 h, LPS-treated mice): 0.12±0.04 %ID/g
Biodistribution Kidney ([1]; 5 min, Control mice): 20.6±2.4 %ID/g
Biodistribution Kidney ([1]; 5 min, LPS-treated mice): 26.7±4.1 %ID/g
Biodistribution Kidney ([1]; 30 min, Control mice): 7.30±0.66 %ID/g
Biodistribution Kidney ([1]; 30 min, LPS-treated mice): 10.9±2.8 %ID/g
Biodistribution Kidney ([1]; 1 h, Control mice): 2.20±0.25 %ID/g
Biodistribution Kidney ([1]; 1 h, LPS-treated mice): 3.95±0.53 %ID/g
Biodistribution Kidney ([1]; 2 h, Control mice): 0.80±0.27 %ID/g
Biodistribution Kidney ([1]; 2 h, LPS-treated mice): 0.91±0.63 %ID/g
Biodistribution Liver ([1]; 5 min, Control mice): 33.2±3.3 %ID/g
Biodistribution Liver ([1]; 5 min, LPS-treated mice): 24.6±3.1 %ID/g
Biodistribution Liver ([1]; 30 min, Control mice): 10.7±0.3 %ID/g
Biodistribution Liver ([1]; 30 min, LPS-treated mice): 7.06±0.28 %ID/g
Biodistribution Liver ([1]; 1 h, Control mice): 2.59±0.49 %ID/g
Biodistribution Liver ([1]; 1 h, LPS-treated mice): 2.63±0.52 %ID/g
Biodistribution Liver ([1]; 2 h, Control mice): 0.74±0.23 %ID/g
Biodistribution Liver ([1]; 2 h, LPS-treated mice): 0.42±0.15 %ID/g
Biodistribution Lung ([1]; 5 min, Control mice): 3.33±0.28 %ID/g
Biodistribution Lung ([1]; 5 min, LPS-treated mice): 4.32±0.32 %ID/g
Biodistribution Lung ([1]; 30 min, Control mice): 1.14±0.13 %ID/g
Biodistribution Lung ([1]; 30 min, LPS-treated mice): 1.84±0.27 %ID/g
Biodistribution Lung ([1]; 1 h, Control mice): 0.31±0.06 %ID/g
Biodistribution Lung ([1]; 1 h, LPS-treated mice): 0.73±0.17 %ID/g
Biodistribution Lung ([1]; 2 h, Control mice): 0.15±0.03 %ID/g
Biodistribution Lung ([1]; 2 h, LPS-treated mice): 0.18±0.09 %ID/g
Biodistribution Muscle ([1]; 5 min, Control mice): 1.25±0.06 %ID/g
Biodistribution Muscle ([1]; 5 min, LPS-treated mice): 1.64±0.09 %ID/g
Biodistribution Muscle ([1]; 30 min, Control mice): 0.71±0.31 %ID/g
Biodistribution Muscle ([1]; 30 min, LPS-treated mice): 1.06±0.40 %ID/g
Biodistribution Muscle ([1]; 1 h, Control mice): 0.27±0.18 %ID/g
Biodistribution Muscle ([1]; 1 h, LPS-treated mice): 0.78±0.47 %ID/g
Biodistribution Muscle ([1]; 2 h, Control mice): 0.34±0.27 %ID/g
Biodistribution Muscle ([1]; 2 h, LPS-treated mice): 0.23±0.13 %ID/g
increase in injected dose/gram (ID/g) in the lungs, LPS-treated vs control mice ([1]; 5 min): 30%
increase in injected dose/gram (ID/g) in the lungs, LPS-treated vs control mice ([1]; 30 min): 60%

Now from value to compound:

activity in the iNOS assay (recombinant human iNOS): inactive
Structure (SMILES): COC(C)Cc1cc(C)cc(N)n1 (centres unmarked) [Compound 13, 6-(2-Methoxypropyl)-4-methylpyridin-2-amine]

selectivity against eNOS (recombinant human eNOS): approximately 30 fold
Structure (SMILES): Cc1cc(N)nc(CCCF)c1 [Compound 18, 6-(3-Fluoropropyl)-4-methylpyridin-2-amine]

activity in the iNOS assay (recombinant human iNOS): inactive
Structure (SMILES): COCCC(C)Cc1cc(C)cc(N)n1 (centres unmarked) [Compound 27, 6-(4-methoxy-2-methylbutyl)-4-methylpyridin-2-amine]
